From ChEMBL document CHEMBL3784971, “Synthesis, characterization, antimicrobial and biofilm inhibitory studies of new esterquats” (Bioorg Med Chem Lett, 2016)

Legend:
Staphylococcus aureus [1] = experiment: Antimicrobial activity against Staphylococcus aureus MTCC 96 assessed as growth inhibition after 24 hrs by agar well diffusion method; format: functional; settings: MTCC 96, 24 h
Bacillus subtilis [2] = experiment: Antimicrobial activity against Bacillus subtilis MTCC 121 assessed as growth inhibition after 24 hrs by agar well diffusion method; format: functional; settings: MTCC 121, 24 h
Staphylococcus aureus [3] = experiment: Antimicrobial activity against Staphylococcus aureus MLS16 MTCC 2940 assessed as growth inhibition after 24 hrs by agar well diffusion method; format: functional; settings: MLS16 MTCC 2940, 24 h
Micrococcus luteus [4] = experiment: Antimicrobial activity against Micrococcus luteus MTCC 2470 assessed as growth inhibition after 24 hrs by agar well diffusion method; format: functional; settings: MTCC 2470, 24 h
Raoultella planticola [5] = experiment: Antimicrobial activity against Klebsiella planticola MTCC 530 assessed as growth inhibition after 24 hrs by agar well diffusion method; format: functional; settings: MTCC 530, 24 h
Escherichia coli [6] = experiment: Antimicrobial activity against Escherichia coli MTCC 739 assessed as growth inhibition after 24 hrs by agar well diffusion method; format: functional; settings: MTCC 739, 24 h
Pseudomonas aeruginosa = experiment: Antimicrobial activity against Pseudomonas aeruginosa MTCC 2453 assessed as growth inhibition after 24 hrs by agar well diffusion method; format: functional; settings: MTCC 2453, 24 h
Candida albicans [7] = experiment: Antimicrobial activity against Candida albicans MTCC 3017 assessed as growth inhibition after 24 hrs by agar well diffusion method; format: functional; settings: MTCC 3017, 24 h
Candida albicans [8] = experiment: Antimicrobial activity against Candida albicans MTCC 183 assessed as growth inhibition after 24 hrs by agar well diffusion method; format: functional; settings: MTCC 183, 24 h
Candida albicans [9] = experiment: Antimicrobial activity against Candida albicans MTCC 227 assessed as growth inhibition after 24 hrs by agar well diffusion method; format: functional; settings: MTCC 227, 24 h
Candida albicans [10] = experiment: Antimicrobial activity against Candida albicans MTCC 854 assessed as growth inhibition after 24 hrs by agar well diffusion method; format: functional; settings: MTCC 854, 24 h
Candida albicans [11] = experiment: Antimicrobial activity against Candida albicans MTCC 1637 assessed as growth inhibition after 24 hrs by agar well diffusion method; format: functional; settings: MTCC 1637, 24 h
Candida albicans [12] = experiment: Antimicrobial activity against Candida albicans MTCC 3018 assessed as growth inhibition after 24 hrs by agar well diffusion method; format: functional; settings: MTCC 3018, 24 h
Candida albicans [13] = experiment: Antimicrobial activity against Candida albicans MTCC 3958 assessed as growth inhibition after 24 hrs by agar well diffusion method; format: functional; settings: MTCC 3958, 24 h
Candida albicans [14] = experiment: Antimicrobial activity against Candida albicans MTCC 4748 assessed as growth inhibition after 24 hrs by agar well diffusion method; format: functional; settings: MTCC 4748, 24 h
Candida albicans [15] = experiment: Antimicrobial activity against Candida albicans MTCC 7315 assessed as growth inhibition after 24 hrs by agar well diffusion method; format: functional; settings: MTCC 7315, 24 h
Candida parapsilosis [16] = experiment: Antimicrobial activity against Candida parapsilosis MTCC 1744 assessed as growth inhibition after 24 hrs by agar well diffusion method; format: functional; settings: Lodderomyces parapsilosis, MTCC 1744, 24 h
[Candida] aaseri [17] = Antimicrobial activity against Candida aaseri MTCC 1962 assessed as growth inhibition after 24 hrs by agar well diffusion method; format: functional; settings: Yamadazyma aaseri, MTCC 1962, 24 h
Nakaseomyces glabratus [18] = experiment: Antimicrobial activity against Candida glabrata MTCC 3019 assessed as growth inhibition after 24 hrs by agar well diffusion method; format: functional; settings: MTCC 3019, 24 h
Pichia kudriavzevii [19] = experiment: Antimicrobial activity against Candida krusei MTCC 3020 assessed as growth inhibition after 24 hrs by agar well diffusion method; format: functional; settings: MTCC 3020, 24 h
Pichia sporocuriosa [20] = experiment: Antimicrobial activity against Issatchenkia hanoiensis MTCC 4755 assessed as growth inhibition after 24 hrs by agar well diffusion method; format: functional; settings: MTCC 4755, 24 h
Staphylococcus aureus [21] = experiment: Bactericidal activity against Staphylococcus aureus MTCC 96 after 24 hrs by serial dilution method; format: functional; settings: MTCC 96, 24 h
Bacillus subtilis [22] = experiment: Bactericidal activity against Bacillus subtilis MTCC 121 after 24 hrs by serial dilution method; format: functional; settings: MTCC 121, 24 h
Staphylococcus aureus [23] = experiment: Bactericidal activity against Staphylococcus aureus MLS16 MTCC 2940 after 24 hrs by serial dilution method; format: functional; settings: MLS16 MTCC 2940, 24 h
Micrococcus luteus [24] = experiment: Bactericidal activity against Micrococcus luteus MTCC 2470 after 24 hrs by serial dilution method; format: functional; settings: MTCC 2470, 24 h
Raoultella planticola [25] = experiment: Bactericidal activity against Klebsiella planticola MTCC 530 after 24 hrs by serial dilution method; format: functional; settings: MTCC 530, 24 h
Escherichia coli [26] = experiment: Bactericidal activity against Escherichia coli MTCC 739 after 24 hrs by serial dilution method; format: functional; settings: MTCC 739, 24 h
Candida albicans [27] = experiment: Fungicidal activity against Candida albicans MTCC 3017 after 24 hrs by serial dilution method; format: functional; settings: MTCC 3017, 24 h
Candida albicans [28] = experiment: Fungicidal activity against Candida albicans MTCC 183 after 24 hrs by serial dilution method; format: functional; settings: MTCC 183, 24 h
Candida albicans [29] = experiment: Fungicidal activity against Candida albicans MTCC 227 after 24 hrs by serial dilution method; format: functional; settings: MTCC 227, 24 h
Candida albicans [30] = experiment: Fungicidal activity against Candida albicans MTCC 854 after 24 hrs by serial dilution method; format: functional; settings: MTCC 854, 24 h
Candida albicans [31] = experiment: Fungicidal activity against Candida albicans MTCC 1637 after 24 hrs by serial dilution method; format: functional; settings: MTCC 1637, 24 h
Candida albicans [32] = experiment: Fungicidal activity against Candida albicans MTCC 3018 after 24 hrs by serial dilution method; format: functional; settings: MTCC 3018, 24 h
Candida albicans [33] = experiment: Fungicidal activity against Candida albicans MTCC 3958 after 24 hrs by serial dilution method; format: functional; settings: MTCC 3958, 24 h
Candida albicans [34] = experiment: Fungicidal activity against Candida albicans MTCC 4748 after 24 hrs by serial dilution method; format: functional; settings: MTCC 4748, 24 h
Candida albicans [35] = experiment: Fungicidal activity against Candida albicans MTCC 7315 after 24 hrs by serial dilution method; format: functional; settings: MTCC 7315, 24 h
Candida parapsilosis [36] = experiment: Fungicidal activity against Candida parapsilosis MTCC 1744 after 24 hrs by serial dilution method; format: functional; settings: Lodderomyces parapsilosis, MTCC 1744, 24 h
[Candida] aaseri [37] = Fungicidal activity against Candida aaseri MTCC 1962 after 24 hrs by serial dilution method; format: functional; settings: Yamadazyma aaseri, MTCC 1962, 24 h
Nakaseomyces glabratus [38] = experiment: Fungicidal activity against Candida glabrata MTCC 3019 after 24 hrs by serial dilution method; format: functional; settings: MTCC 3019, 24 h
Pichia kudriavzevii [39] = experiment: Fungicidal activity against Candida krusei MTCC 3020 after 24 hrs by serial dilution method; format: functional; settings: MTCC 3020, 24 h
Pichia sporocuriosa [40] = experiment: Fungicidal activity against Issatchenkia hanoiensis MTCC 4755 after 24 hrs by serial dilution method; format: functional; settings: MTCC 4755, 24 h
Staphylococcus aureus [41] = experiment: Antibiofilm activity against Staphylococcus aureus MTCC 96 after 24 hrs by crystal violet staining based assay; format: functional, organism-based; settings: MTCC 96, 24 h
In short: (§1)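 Biofilm inhibition tested for amine esters and esterquats. IC50 values (µg/mL) are the mean of three determinations, with ciprofloxacin as reference.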

Bacillus subtilis [42] = experiment: Antibiofilm activity against Bacillus subtilis MTCC 121 after 24 hrs by crystal violet staining based assay; format: functional, organism-based; settings: MTCC 121, 24 h; in short: as §1
Staphylococcus aureus [43] = experiment: Antibiofilm activity against Staphylococcus aureus MLS16 MTCC 2940 after 24 hrs by crystal violet staining based assay; format: functional, organism-based; settings: MLS16 MTCC 2940, 24 h; in short: as §1
Micrococcus luteus [44] = experiment: Antibiofilm activity against Micrococcus luteus MTCC 2470 after 24 hrs by crystal violet staining based assay; format: functional, organism-based; settings: MTCC 2470, 24 h; in short: as §1

`CCCCCC[N+](C)(C)CCCCCCCCCCC(=O)OC.[Cl-]` showed an MIC (Staphylococcus aureus [1]) of 3.9 µg/mL, an MIC (Bacillus subtilis [2]) of 7.8 µg/mL and an MIC (Staphylococcus aureus [3]) of 7.8 µg/mL. For the same compound, the MIC (Micrococcus luteus [4]) was 3.9 µg/mL, the MIC (Raoultella planticola [5]) was 15.6 µg/mL and the MIC (Escherichia coli [6]) was 31.2 µg/mL. For the same compound, the MIC (Pseudomonas aeruginosa) was over 125 µg/mL, the MIC (Candida albicans [7]) was 15.6 µg/mL and the MIC (Candida albicans [8]) was 15.6 µg/mL. For the same compound, the MIC (Candida albicans [9]) was 31.2 µg/mL, the MIC (Candida albicans [10]) was 15.6 µg/mL and the MIC (Candida albicans [11]) was 31.2 µg/mL. The MIC (Candida albicans [12]) was 15.6 µg/mL, the MIC (Candida albicans [13]) was 31.2 µg/mL and the MIC (Candida albicans [14]) was 15.6 µg/mL. The MIC (Candida albicans [15]) was 15.6 µg/mL, the MIC (Candida parapsilosis [16]) was 15.6 µg/mL and the MIC ([Candida] aaseri [17]) was 31.2 µg/mL. For the same compound, the MIC (Nakaseomyces glabratus [18]) was 15.6 µg/mL, the MIC (Pichia kudriavzevii [19]) was 15.6 µg/mL and the MIC (Pichia sporocuriosa [20]) was 15.6 µg/mL. For the same compound, the MBC (Staphylococcus aureus [21]) was 7.8 µg/mL, the MBC (Bacillus subtilis [22]) was 7.8 µg/mL and the MBC (Staphylococcus aureus [23]) was 15.6 µg/mL. It also gave an MBC (Micrococcus luteus [24]) of 7.8 µg/mL, an MBC (Raoultella planticola [25]) of 31.2 µg/mL and an MBC (Escherichia coli [26]) of 62.5 µg/mL. For the same compound, the MFC (Candida albicans [27]) was 31.2 µg/mL, the MFC (Candida albicans [28]) was 31.2 µg/mL and the MFC (Candida albicans [29]) was 62.5 µg/mL. It also gave an MFC (Candida albicans [30]) of 31.2 µg/mL, an MFC (Candida albicans [31]) of 62.5 µg/mL and an MFC (Candida albicans [32]) of 31.2 µg/mL. It also gave an MFC (Candida albicans [33]) of 31.2 µg/mL, an MFC (Candida albicans [34]) of 15.6 µg/mL and an MFC (Candida albicans [35]) of 15.6 µg/mL. The MFC (Candida parapsilosis [36]) was 31.2 µg/mL, the MFC ([Candida] aaseri [37]) was 62.5 µg/mL and the MFC (Nakaseomyces glabratus [38]) was 31.2 µg/mL. For the same compound, the MFC (Pichia kudriavzevii [39]) was 31.2 µg/mL, the MFC (Pichia sporocuriosa [40]) was 31.2 µg/mL and the IC50 (Staphylococcus aureus [41]) was 2.5 µg/mL. It also gave an IC50 (Bacillus subtilis [42]) of 4.8 µg/mL, an IC50 (Staphylococcus aureus [43]) of 3.2 µg/mL and an IC50 (Micrococcus luteus [44]) of 2.1 µg/mL.
`CCCCCCCCCCCC[N+](C)(C)CCCCCCCCCCC(=O)OC.[Cl-]` was tested, and the MIC (Staphylococcus aureus [1]) was 15.6 µg/mL, the MIC (Bacillus subtilis [2]) was 15.6 µg/mL and the MIC (Staphylococcus aureus [3]) was 7.8 µg/mL. For the same compound, the MIC (Micrococcus luteus [4]) was 7.8 µg/mL, the MIC (Raoultella planticola [5]) was 7.8 µg/mL and the MIC (Escherichia coli [6]) was 15.6 µg/mL. The MIC (Pseudomonas aeruginosa) was over 125 µg/mL, the MIC (Candida albicans [7]) was 31.2 µg/mL and the MIC (Candida albicans [8]) was 31.2 µg/mL. It also gave an MIC (Candida albicans [9]) of 31.2 µg/mL, an MIC (Candida albicans [10]) of 31.2 µg/mL and an MIC (Candida albicans [11]) of 62.5 µg/mL. It also gave an MIC (Candida albicans [12]) of 62.5 µg/mL, an MIC (Candida albicans [13]) of 62.5 µg/mL and an MIC (Candida albicans [14]) of 15.6 µg/mL. It also gave an MIC (Candida albicans [15]) of 31.2 µg/mL, an MIC (Candida parapsilosis [16]) of 62.5 µg/mL and an MIC ([Candida] aaseri [17]) of 31.2 µg/mL. The MIC (Nakaseomyces glabratus [18]) was 31.2 µg/mL, the MIC (Pichia kudriavzevii [19]) was 62.5 µg/mL and the MIC (Pichia sporocuriosa [20]) was 31.2 µg/mL. The MBC (Staphylococcus aureus [21]) was 31.2 µg/mL, the MBC (Bacillus subtilis [22]) was 31.2 µg/mL and the MBC (Staphylococcus aureus [23]) was 31.2 µg/mL. It also gave an MBC (Micrococcus luteus [24]) of 31.2 µg/mL, an MBC (Raoultella planticola [25]) of 15.6 µg/mL and an MBC (Escherichia coli [26]) of 31.2 µg/mL. For the same compound, the MFC (Candida albicans [27]) was 62.5 µg/mL, the MFC (Candida albicans [28]) was 31.2 µg/mL and the MFC (Candida albicans [29]) was 31.2 µg/mL. The MFC (Candida albicans [30]) was 62.5 µg/mL, the MFC (Candida albicans [31]) was 62.5 µg/mL and the MFC (Candida albicans [32]) was 62.5 µg/mL. For the same compound, the MFC (Candida albicans [33]) was 31.2 µg/mL, the MFC (Candida albicans [34]) was 31.2 µg/mL and the MFC (Candida albicans [35]) was 31.2 µg/mL. For the same compound, the MFC (Candida parapsilosis [36]) was 62.5 µg/mL, the MFC ([Candida] aaseri [37]) was 62.5 µg/mL and the MFC (Nakaseomyces glabratus [38]) was 31.2 µg/mL. It also gave an MFC (Pichia kudriavzevii [39]) of 62.5 µg/mL, an MFC (Pichia sporocuriosa [40]) of 62.5 µg/mL and an IC50 (Staphylococcus aureus [41]) of 9.1 µg/mL. The IC50 (Bacillus subtilis [42]) was 8.5 µg/mL, the IC50 (Staphylococcus aureus [43]) was 22.2 µg/mL and the IC50 (Micrococcus luteus [44]) was 8.8 µg/mL.
